Experimental data published in article PMC3024510 (Cancer Immunology, Immunotherapy : CII, 2010).

Experiments:
HLA-A2 = assay: HLA stabilization assay for peptide binding to HLA class I molecules; parameters: species or system human; settings: mean value from two experiments; normalized to HIV (40 μM peptide)
T2 cells = format: cell-based, human; settings: 4 h 51Cr release; singlets
In short: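 Effector: a clone from RCC-patient PBLs given repeated peptide-loaded autologous DC and PBL stimulations, limiting-dilution cloned, and kept on 120 U/ml IL-2. […] Supernatant 51Cr was gamma-counted.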

cancer cells = assay: cold target inhibition assay; format: cell-based; settings: unlabeled peptide-loaded T2 cells, inhibitor:target ratio 20:1; singlets
In short: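 51Cr-labeled (1 h) cancer cell line targets, including an HLA-A2− breast cancer line, were co-cultured 4 h with the peptide-specific CTL clone. The clone came from RCC-patient PBLs and was maintained on 120 U/ml IL-2. Unlabeled peptide-loaded T2 cells were added at 20-fold excess over targets. Supernatant 51Cr was gamma-counted.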

[1] = tested on: PBLs from cancer patients; assay: IFN-γ ELISPOT assay, cancer patients; format: cell-based, human; settings: all cancer patients tested (BC, MM, RCC)
In short: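 Cells were monocyte-depleted, cryopreserved leukapheresis PBLs from end-stage breast cancer, MM and RCC patients. They were stimulated once with 20 µM peptide, given 40 U/ml IL-2 next day, and tested after 7–8 days. The overnight IFN-γ ELISPOT used 3 × 10^5 cells/well in duplicate ± 5 µM peptide, with 10^4 T2 cells per well. Responders: background-subtracted mean spots ±½ SD >25 per 10^5 cells.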

| Sequence | HLA-A2 stabilization relative to HIV (HLA-A2) | lysis of peptide-loaded T2 cells by CB204-specific CTL clone (T2 cells) | inhibition of cancer cell lysis by cold T2 target cells presenting the peptide (cancer cells) | cancer patients with spontaneous T-cell responses [1] |
| --- | --- | --- | --- | --- |
| ILIDWLVQV [CB204] | stabilizes HLA-A2 to a higher degree than HIV | able to lyse T2 cells loaded with CB204 | inhibited lysis of cancer cells | 73% |
| ILKEPVHGV [HIV-1 pol476–484, reference compound] |  | not T2 cells loaded with an irrelevant HIV peptide |  |  |
